ChEMBL document CHEMBL3259569 (J Med Chem, 2014)
The source made the active and inactive calls. The calls are words filed in the database; no cut-off is given here.

Columns and labels:
[1] = molecular target: T1, Polyamine deacetylase HDAC10 (Homo sapiens, UniProt Q969S8); assay: Inhibition of HDAC10 (unknown origin) by fluorescence assay
T1 sequence (Q969S8 whole entry): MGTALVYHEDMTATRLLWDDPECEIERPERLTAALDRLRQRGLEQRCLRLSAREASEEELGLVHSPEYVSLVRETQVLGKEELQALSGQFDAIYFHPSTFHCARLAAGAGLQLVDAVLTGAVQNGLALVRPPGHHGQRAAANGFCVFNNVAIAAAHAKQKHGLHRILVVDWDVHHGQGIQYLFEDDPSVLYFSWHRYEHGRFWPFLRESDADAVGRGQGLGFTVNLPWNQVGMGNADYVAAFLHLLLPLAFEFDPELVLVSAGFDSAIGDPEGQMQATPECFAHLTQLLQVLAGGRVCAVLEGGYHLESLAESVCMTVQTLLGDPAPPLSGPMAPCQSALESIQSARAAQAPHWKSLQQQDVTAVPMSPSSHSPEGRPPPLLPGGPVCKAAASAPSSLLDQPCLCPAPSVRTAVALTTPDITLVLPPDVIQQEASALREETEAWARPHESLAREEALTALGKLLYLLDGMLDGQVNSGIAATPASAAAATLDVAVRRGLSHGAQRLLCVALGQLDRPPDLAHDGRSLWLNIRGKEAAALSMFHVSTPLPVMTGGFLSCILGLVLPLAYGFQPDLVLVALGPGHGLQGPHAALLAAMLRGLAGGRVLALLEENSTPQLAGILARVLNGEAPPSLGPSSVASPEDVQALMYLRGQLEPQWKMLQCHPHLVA
In short: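 Run by a contract testing lab. Compounds were dissolved in DMSO and tested in 10-dose IC50 mode, using 3-fold serial dilution starting at 10 μM. IC50 was taken from the dose series.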

[2] = tested on: HCT-116; assay: Induction of apoptosis in human HCT116 cells assessed as increase in p53 protein level at 0.1 to 3 uM after 24 hrs by immunoblotting analysis; type: functional, cell-based
[3] = Cytotoxicity against human HSC3 cells by MTT assay; type: functional, cell-based; conditions: HSC-3
[4] = tested on: HCT-116; assay: Induction of apoptosis in human HCT116 cells assessed as caspase-3 activation at 3 uM after 24 hrs by Western blotting analysis in presence of Z-VAD-FMK; type: functional, cell-based
In short: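 HCT116 cells treated 24 h with 3 μM compound with or without 20 μM z-VAD-fmk pan-caspase inhibitor; caspase 3 and PARP assessed by Western blot.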

[5] = molecular target: Histone deacetylase 5 (Homo sapiens, UniProt Q9UQL6); assay: Inhibition of HDAC5 (unknown origin) by fluorescence assay
Histone deacetylase 5, sequence (Q9UQL6 whole entry): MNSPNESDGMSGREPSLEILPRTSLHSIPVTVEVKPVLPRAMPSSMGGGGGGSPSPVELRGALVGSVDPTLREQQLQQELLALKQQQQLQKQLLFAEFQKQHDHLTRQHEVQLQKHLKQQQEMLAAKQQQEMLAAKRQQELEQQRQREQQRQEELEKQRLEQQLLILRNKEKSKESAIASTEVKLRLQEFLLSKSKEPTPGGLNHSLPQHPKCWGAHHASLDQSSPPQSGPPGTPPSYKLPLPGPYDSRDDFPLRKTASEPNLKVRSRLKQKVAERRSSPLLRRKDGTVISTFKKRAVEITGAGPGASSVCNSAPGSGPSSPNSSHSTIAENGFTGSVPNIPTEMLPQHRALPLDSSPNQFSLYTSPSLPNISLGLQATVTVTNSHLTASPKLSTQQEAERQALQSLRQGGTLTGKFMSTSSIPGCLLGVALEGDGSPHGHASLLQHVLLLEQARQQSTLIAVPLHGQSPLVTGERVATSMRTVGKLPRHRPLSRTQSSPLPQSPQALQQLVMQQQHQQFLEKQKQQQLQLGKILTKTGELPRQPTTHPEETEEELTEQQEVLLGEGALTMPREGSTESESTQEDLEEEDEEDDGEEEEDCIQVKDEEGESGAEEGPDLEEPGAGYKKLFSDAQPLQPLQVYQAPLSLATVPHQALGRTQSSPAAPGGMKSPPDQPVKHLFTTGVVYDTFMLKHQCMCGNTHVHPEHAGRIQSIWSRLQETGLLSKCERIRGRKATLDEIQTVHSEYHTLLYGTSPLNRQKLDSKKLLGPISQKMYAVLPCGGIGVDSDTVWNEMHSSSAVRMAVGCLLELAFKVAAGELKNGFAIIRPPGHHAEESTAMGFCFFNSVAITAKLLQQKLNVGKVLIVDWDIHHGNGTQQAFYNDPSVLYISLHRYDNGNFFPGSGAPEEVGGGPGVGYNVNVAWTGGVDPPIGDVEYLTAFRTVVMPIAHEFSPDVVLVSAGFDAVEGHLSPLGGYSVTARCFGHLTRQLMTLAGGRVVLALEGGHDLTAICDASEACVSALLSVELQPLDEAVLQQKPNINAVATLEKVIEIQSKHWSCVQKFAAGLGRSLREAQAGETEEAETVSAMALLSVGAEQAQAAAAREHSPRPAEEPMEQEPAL

[6] = tested on: PC-3; assay: Cytotoxicity against human PC3 cells by MTT assay; type: functional, cell-based
[7] = tested on: HCT-116; assay: Induction of apoptosis in p53 knock down human HCT116 cells assessed as caspase-3 activation at 1 uM after 24 hrs by immunoblotting analysis; type: functional, cell-based
[8] = tested on: HCT-116; assay: Induction of apoptosis in p53 knock down human HCT116 cells assessed as PARP cleavage at 1 uM after 24 hrs by immunoblotting analysis; type: functional, cell-based
[9] = tested on: HCT-116; assay: Cytotoxicity against human HCT116 cells by MTT assay; type: functional, cell-based
[10] = tested on: HCT-116; assay: Induction of apoptosis in human HCT116 cells assessed as accumulation at sub-G1 phase after 24 hrs by propidium iodide staining-based flow cytometric analysis; type: functional, cell-based
In short: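 HCT116 cells treated with indicated concentrations for 24 h; DNA content analyzed by flow cytometry for cell cycle distribution and sub-G1 fraction; means of at least three independent experiments.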

[11] = molecular target: Histone deacetylase; assay: Inhibition of HDAC in human HeLa cell nuclear extract using Boc-Lys(Ac)-AMC as substrate after 30 mins by fluorimetric analysis; type: protein assay
[12] = AUC (0 to infinity) in ICR mouse at 10 mg/kg, po by LC-MS/MS analysis; type: ADME, organism-based; parameters: time infinity, dose 10 mg/kg, route oral; conditions: plasma
[13] = tested on: Mus musculus; assay: Toxicity in ICR mouse assessed as change in body weight at 400 to 1000 mg/kg, po treated for 7 days measured for 1 week; type: organism-based; parameters: dose 400-1000 mg/kg, route oral; conditions: in vivo, 168 h
In short: (§1)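 ICR mice fasted overnight, then given vehicle (0.2 mL/20 g) or compound orally at 400, 600 or 1000 mg/kg (n = 10/group) daily for 7 days, then monitored 1 week; weighed daily for 1 week, then twice weekly; 2/10 deaths defines toxic dose.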

[14] = tested on: HCT-116; assay: Antitumor activity against human HCT116 cells xenografted in nude athymic mouse assessed as tumor growth inhibition at 100 mg/kg/day, po after 2 to 16 days relative to control; type: functional; conditions: read-out: TGI
[15] = tested on: HCT-116; assay: Induction of apoptosis in human HCT116 cells assessed as accumulation at sub-G1 phase at 1 uM by propidium iodide staining-based flow cytometric analysis; type: functional, cell-based; conditions: TDE = time-dependent effect
In short: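 HCT116 cells exposed to 1 μM compound for varying time intervals; sub-G1 population quantified by flow cytometry.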

[16] = tested on: Mus musculus; assay: Toxicity in ICR mouse at 400 to 1000 mg/kg, po treated for 7 days measured for 1 week; type: organism-based; parameters: dose 400-1000 mg/kg, route oral; conditions: in vivo, 168 h; in short: as §1
[17] = molecular target: Histone deacetylase 2 (Homo sapiens, UniProt Q92769)
Histone deacetylase 2, sequence (Q92769 whole entry): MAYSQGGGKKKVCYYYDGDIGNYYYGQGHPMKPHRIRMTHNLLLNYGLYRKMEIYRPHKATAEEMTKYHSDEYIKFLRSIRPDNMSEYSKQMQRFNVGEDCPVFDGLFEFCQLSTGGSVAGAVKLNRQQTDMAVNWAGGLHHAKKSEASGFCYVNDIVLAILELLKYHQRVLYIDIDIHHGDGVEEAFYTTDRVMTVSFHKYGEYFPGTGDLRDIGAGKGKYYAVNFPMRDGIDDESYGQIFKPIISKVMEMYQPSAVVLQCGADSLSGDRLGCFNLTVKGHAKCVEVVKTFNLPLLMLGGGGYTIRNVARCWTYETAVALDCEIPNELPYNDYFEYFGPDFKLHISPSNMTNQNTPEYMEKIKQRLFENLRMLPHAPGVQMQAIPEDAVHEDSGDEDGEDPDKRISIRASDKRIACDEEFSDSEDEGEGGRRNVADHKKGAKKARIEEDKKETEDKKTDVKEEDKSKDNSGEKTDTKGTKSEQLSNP

IC50 [1]: 4130 nM
IC50 [5]: 8730 nM
IC50 [11]: 100 nM
AUC(0-inf) [12]: 466 ng·h/mL
IC50 [17]: 1160 nM
Structure (SMILES): O=C(/C=C/c1cccc(S(=O)(=O)n2ccc3cccnc32)c1)NO
Activity [2]: Active
IC50 [3]: 660 nM
Activity [4]: inactive
IC50 [6]: 1630 nM
Activity [7]: inactive
Activity [8]: inactive
IC50 [9]: 390 nM
Activity [10]: Dose-dependent effect
Activity [13]: Non-toxic
inhibition in vivo at 100 mg/kg/day [14]: 66.9%
Activity [15]: tde
Activity [16]: Non-toxic
